Apaf-1 act: activators of human Apaf-1 apoptosome. Apaf-1 apoptosome caspase-3 activation, DEVD-Rh110 fluorescence; stronger effect = lower value. activity change, negative = activation, % at 20 µM. 330,000 compounds, 0.31% hits. AID 489031;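 active means activity change at or below -40% at 20 µM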
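system = biochemical Apaf-1 apoptosome reconstitution | buffer or medium = 20 mM HEPES pH 7.5 with CHAPS, BSA | also added = dATP and cytochrome c as apoptosome triggers, (Z-DEVD)2-Rh110 substrate | incubation = 30 min compound preincubation and 50 min reaction, both room temperature | measured by = fluorescence, 540 nm emission, 480 nm excitation | read-out basis = Caspase-3 cleavage activity downstream of Apaf-1 activation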
Rh110 interf act: counter-screen for Apaf-1 activators: fluorescence interference. shares compounds with Apaf-1 act. Rh110 fluorescence interference, quenched caspase reaction, Ex480/Em540. fluorescence interference (activity change), % at 20 µM, hits read low. 980 tested, under 10 active. AID 504616;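 active means mean activity change at or below -40% when tested at 20 µM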
Apaf-1 act conf2: confirmation of human Apaf-1 activators; shares compounds with Apaf-1 act; reconstituted apoptosome caspase-3 activity, DEVD-Rh110 fluorescence; stronger effect = lower value; activity change, negative = activation, % at 20 µM; 980 compounds, 5% hits; AID 504617;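 active means mean activity change at or below -40%, meaning activation of 40% or more, at 20 µM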
Starred values were filed as active, the others as inactive. A selection follows.

Results for CCOC(=O)c1c(CN(C)C)n(C)c2c(O)c(N=NC(N)=O)c3ccc(Br)cc3c12 ?
Apaf-1 act: 95.1

What do the screens show for `COc1cc2c3nnc(-c4ccc(F)cc4)c-3cn(Cc3cccc(C)c3)c2cc1OC`?
Apaf-1 act: 52.9

Results for COc1cccc(NC(=O)C(Sc2nnc(Nc3ccccc3C)s2)c2ccccc2)c1 (configuration not stated) ?
Apaf-1 act: -275.8*; Rh110 interf act: 15.9; Apaf-1 act conf2: 6.1

What do the screens show for `O=C1NCC(c2ccccc2)C1C(=O)N/N=C\c1ccc(-c2cccc(Cl)c2Cl)o1` (configuration not stated)?
Apaf-1 act: 40.0

What do the screens show for `O=C1C(Cl)=C(NCCN2CCOCC2)C(=O)c2ccccc21`?
Apaf-1 act: 46.4

How did COc1ccc(N2CCN(Cc3nc4ccccc4n3C)CC2)cc1 do in these assays?
Apaf-1 act: -108.3*; Rh110 interf act: -0.4; Apaf-1 act conf2: -1.1

How did COC1=C(Nc2ccccc2)C(=O)c2ccccc2C1=O do in these assays?
Apaf-1 act: 60.8

Results for CCCN(CC(=O)Nc1ccccc1C)C(=O)COc1ccc2c(c1)CCC2 ?
Apaf-1 act: 60.0

How did CCOc1ccc(C(=O)Nc2sc3c(c2C(=O)OC)CC(C)(C)NC3(C)C)cc1 do in these assays?
Apaf-1 act: 40.6

How did C#CCOCCOCCOCCNc1nc(N2CCN(C(=O)CCCCCCCCCCNC(=O)[C@H]([C@@H](C)CC)n3cc(CCCCN=C(N)N)nn3)CC2)nc(N2CCN(C(=O)CCCCCCCCCCNC(=O)[C@H]([C@@H](C)CC)n3cc(CCCCN=C(N)N)nn3)CC2)n1 do in these assays?
Apaf-1 act: 41.3

What do the screens show for `CCN(CC)c1nc(N)c2c(N)nc(OC)cc2c1C#N`?
Apaf-1 act: 46.4

What do the screens show for `CCC(COC(=O)c1ccccc1)Oc1cc(NCc2ccccc2)c2ncn(C(C)C)c2c1` (configuration not stated)?
Apaf-1 act: 69.0

What do the screens show for `COc1ccc(NS(=O)(=O)c2cccc(C(=O)N3CCCCCCC3)c2)cc1`?
Apaf-1 act: 45.2

What do the screens show for `COc1ccc2c(c1)Cc1sc(NC(C)=O)nc1-2`?
Apaf-1 act: 72.6

What do the screens show for `Cc1cc2cc(CNC(=S)Nc3ccc(OC(F)(F)F)cc3)ccc2n1C`?
Apaf-1 act: 59.1

Results for NC(=O)c1c(NC(=O)CCCn2cnc([N+](=O)[O-])n2)sc2c1CCCC2 ?
Apaf-1 act: -90.3*; Rh110 interf act: -1.0; Apaf-1 act conf2: 16.0

What do the screens show for `O=C(O)c1ccc2c3c(ncnc13)-c1ccccc1C2=O`?
Apaf-1 act: 44.0

What do the screens show for `CC1=NN(c2ccc(C)cc2C)C(=O)C1C(c1ccccc1)C1C(=O)N(c2ccc(C)cc2C)N=C1C` (configuration not stated)?
Apaf-1 act: 66.7

What do the screens show for `COc1ccccc1N1CCN(C(c2cccs2)C(C)NS(=O)(=O)c2ccccc2)CC1` (configuration not stated)?
Apaf-1 act: 55.4

Results for CCCCCCCCCCCCC/C=C/[C@@H](O)[C@@H](N)CO ?
Apaf-1 act: 79.2

How did CN(CCO)C(=O)c1c(NC(=O)c2ccccc2)sc2c1CCCC2 do in these assays?
Apaf-1 act: -362.3*; Rh110 interf act: 12.3; Apaf-1 act conf2: 17.6

Results for CCOc1cc(C(c2c(C)[nH][nH]c2=O)c2c(C)[nH][nH]c2=O)ccc1OS(=O)(=O)c1ccc(C)cc1 ?
Apaf-1 act: 40.6

How did NC1=NC(c2ccc(Cl)cc2)C(C(=O)c2ccccc2)N1 (configuration not stated) do in these assays?
Apaf-1 act: -470.4*; Rh110 interf act: 3.2; Apaf-1 act conf2: 15.1

Results for Cc1cc(C)nc(-n2nc(C)cc2NC(=O)CN2CCc3ccccc3C2)n1 ?
Apaf-1 act: 54.2

Results for CC(C)c1ccc(/C=N/Nc2cc(N3CCOCC3)nc(N3CCOCC3)n2)cc1 ?
Apaf-1 act: 62.1

Results for O=C(CCn1c2c(c3ccccc31)CCCC2)NNC(=O)c1ccc(Cl)c([N+](=O)[O-])c1 ?
Apaf-1 act: 88.6

Results for CCN(CC)CCN(C(=O)c1ccc2c(c1)CCCC2)c1nc2cc(OC)c(OC)cc2s1 ?
Apaf-1 act: 47.5

How did NS(=O)(=O)c1ccc(NC(=O)c2ccc3nccnc3c2)cc1 do in these assays?
Apaf-1 act: -43.7*; Rh110 interf act: 0.6; Apaf-1 act conf2: 2.5

Results for CN(C)CCNC(=O)C(=O)NCC1OCCN1S(=O)(=O)c1cc(F)ccc1F (configuration not stated) ?
Apaf-1 act: 46.5
